The nature of data set [1]: Cytotoxicity in HEK293 cells. Type of data set: cell-based. The note with it: human. In a few lines: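 HEK293 cells (ATCC CRL-1573) counted by haemocytometer and seeded at 5000 cells/well into compound-containing plates in DMEM plus 10% FBS. Incubated 20 h at 37 °C, 5% CO2. Resazurin added (25 μg/mL final) for a further 3 h, then fluorescence read at ex 530/em 590 nm. Percent inhibition calculated against media-only and untreated-cell controls. CC50 fitted from dose-response curves with variable bottom, top and slope.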

Data set [2] deals with human red blood cells (RBC). Briefly: Haemolytic activity in human red blood cells. Type of data set: cell-based. The note with it: 1 h, 37 °C. The procedure, abridged:
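Human whole blood washed three times with 3 volumes of 0.9% NaCl, counted by haemocytometer, and resuspended in saline. Cells added to compound-containing plates, shaken 10 min, then incubated 1 h at 37 °C. Plates centrifuged at 1000 × g for 10 min to pellet cells and debris. Haemolysis read as supernatant absorbance at 405 nm.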

Structures are written as SMILES.

Broadly, the CC50 is the concentration that lowers cell viability or growth by half. A higher CC50 goes with lower toxicity to the cells.

In data set [1], `O=C(CCCCCCCCCC[P+](c1ccccc1)(c1ccccc1)c1ccccc1)Nc1ccc(O)c(O)c1` [Compound 11e, (11-((3,4-dihydroxyphenyl)amino)-11-oxoundecyl)triphenylphosphonium bromide] came in with a 50% cytotoxic concentration (CC50) at 20 h of 22.4 µg/mL.

In the case of `CC[C@H](C)[C@H](NC(=O)CN)C(=O)NCC(=O)N[C@@H](C)C(=O)N[C@H](C(=O)N[C@@H](CC(C)C)C(=O)N[C@@H](CCCCN)C(=O)N[C@H](C(=O)N[C@@H](CC(C)C)C(=O)N[C@H](C(=O)N[C@H](C(=O)NCC(=O)N[C@@H](CC(C)C)C(=O)N1CCC[C@H]1C(=O)N[C@@H](C)C(=O)N[C@@H](CC(C)C)C(=O)N[C@H](C(=O)N[C@@H](CO)C(=O)N[C@@H](Cc1c[nH]c2ccccc12)C(=O)N[C@H](C(=O)N[C@@H](CCCCN)C(=O)N[C@@H](CCCNC(=N)N)C(=O)N[C@@H](CCCCN)C(=O)N[C@@H](CCCNC(=N)N)C(=O)N[C@@H](CCC(N)=O)C(=O)N[C@@H](CCC(N)=O)C(N)=O)[C@@H](C)CC)[C@@H](C)CC)[C@@H](C)O)[C@@H](C)O)C(C)C)C(C)C` [Mellitin, melittin], in data set [2], the “RBC (HC10), concentration at 10% haemolytic activity” value is on record as 2.7 µg/mL.

Values taken from article PMC10704080 (Journal of Advanced Research, 2023).
